Source: PubChem BioAssay
NS3 helicase inh: inhibitors of Hepatitis C virus NS3 helicase; NS3 helicase DNA unwinding, Cy5 molecular beacon fluorescence; inhibition, % at 10.9 µM; 0.56% of 290,000 active; AID 1800;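 active means inhibition above the mean of all tested compounds plus 3 SD, set per campaign, cut at about 35% in these data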;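 further: 0% = DMSO wells and 100% = thioflavine S control wells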
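Test system: hepatitis C virus NS3 helicase domain fragment enzyme. Also added: annealed dual-labelled DNA beacon duplex, ATP-started. Timing: 60 min unwinding reaction at 25 °C after ATP addition. Technique: Cy5 fluorescence. Measure: % inhibition of unwinding.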
EBNA-1 inh: blocks EBNA-1 binding to DNA | EBNA-1 DNA binding, fluorescence polarization | inhibition, % at 14.8 µM | 0.34% of 300,000 active | AID 1950; in the data active means inhibition above about 28%
MEX-5 binding: C. elegans MEX-5 TCR-2 RNA binding activity; MEX-5/FITC-TCR2 RNA binding, fluorescence polarization; stronger effect = lower value; Q9XUB2; AID 1832; activity score (negative = inhibition of binding), % at 10 µM; 0.38% of 300,000 active;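 active means inhibition past about -25% in most replicates, and total fluorescence under double the plate's negative control median, limit read from the data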;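 further: 0% = DMSO and -100% = 5 µM competing unlabeled TCR2 RNA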
ZTA counter: counter-screen for EBNA-1 inhibitors: inhibitors of Epstein-Barr virus ZTA. P03206. ZTA-DNA binding, fluorescence polarization. inhibition, % at 11 µM. 0.15% of 320,000 active. AID 2234; in the data active means inhibition above about 33%
Target sequence (P03206 whole entry, looked up): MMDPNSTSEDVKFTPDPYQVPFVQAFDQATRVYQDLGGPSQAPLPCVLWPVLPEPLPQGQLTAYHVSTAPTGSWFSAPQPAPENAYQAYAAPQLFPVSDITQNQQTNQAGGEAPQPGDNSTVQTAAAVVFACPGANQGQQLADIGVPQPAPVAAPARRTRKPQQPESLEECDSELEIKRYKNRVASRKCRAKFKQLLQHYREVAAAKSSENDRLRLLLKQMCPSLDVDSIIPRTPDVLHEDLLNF
EBV gp42 block: blocks Epstein-Barr virus glycoprotein 42 binding; inhibition, % (tested at 21.74 µM); 0.42% of 220,000 active; Fluorescence polarization binding assay, mP read-out; Q1HVG2; AID 1085; in the data active means inhibition above about 50%
Target sequence (Q1HVG2 whole entry, looked up): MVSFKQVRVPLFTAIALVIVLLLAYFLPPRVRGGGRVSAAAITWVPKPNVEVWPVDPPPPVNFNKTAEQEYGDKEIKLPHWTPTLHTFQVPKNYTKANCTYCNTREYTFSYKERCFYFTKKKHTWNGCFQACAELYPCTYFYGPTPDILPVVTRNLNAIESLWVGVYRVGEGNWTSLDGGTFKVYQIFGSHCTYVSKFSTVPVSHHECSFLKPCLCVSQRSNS
core dimer inh: blocks dimerization of HCV core protein; AID 1899; inhibition, % at 5 µM; 0.33% of 300,000 active; TR-FRET GST/Flag-core106 dimerization, 1536-well;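 active means inhibition above the mean of all tested compounds plus 3 SD, set per screening campaign, cut at about 45% in these data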
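System – GST-tagged and Flag-tagged HCV core protein residues 1-106 · Repeats – one well for each compound · Technique – TR-FRET 671 and 617 nm emission · Doses – one concentration, 5 µM, in 0.5% DMSO · Times – 4 h, 22.5 °C incubation · Also added – Eu donor and XL665 acceptor anti-tag antibodies · Measure – percent inhibition of core106 dimerization signal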
NS3 helicase cf: HCV NS3 helicase inhibition, confirmation assay | shares compounds with NS3 helicase inh | AID 1943 | inhibition, % at 10.9 µM | 31% of 1,600 active | NS3 helicase DNA unwinding, Cy5 molecular beacon fluorescence;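 active means inhibition above the mean of all tested compounds plus 3 SD, cutoff set per campaign, cut at about 36% in these data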
DNA FID counter: intercalator displacement, NS3 helicase counter-screen. shares compounds with NS3 helicase inh. DNA fluorescent intercalator displacement, fluorescence. inhibition, % at 7.9 µM. 4% of 1,600 active. AID 1945; in the data active means inhibition above about 37%;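 further: 0% = vehicle and 100% = reference compound; higher means more displacement of ethidium bromide from the DNA hairpin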
EBNA-1 confirm: EBNA-1 (EBV) inhibition, confirmation; shares compounds with EBNA-1 inh; Recombinant EBNA-1 DBD, Cy5-DNA fluorescence polarization; inhibition, % at 14.8 µM; 35% of 830 active;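 active means mean inhibition across replicates above a set limit taken from the earlier primary screen, cut at about 28% in these data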;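 further: plate controls were EBNA-1 protein with DMSO for no effect and wells lacking EBNA-1 for full effect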
ZTA DNA inh trip: counter-screen for EBNA-1 inhibitors: Epstein-Barr virus ZTA inhibitors, triplicate; AID 2328; shares compounds with EBNA-1 inh; inhibition, % at 11.1 µM; 830 tested, under 10 active; Zta-ZRE DNA binding, Cy5 fluorescence polarization;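 active means mean inhibition over triplicates above a set limit taken from the primary EBNA-1 screen, cut at about 37% in these data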;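 further: purified full length Zta protein with Cy5 labeled ZRE DNA probe; 0% = Zta with DMSO and 100% = wells lacking Zta protein; inhibitors lower polarization by freeing the labeled DNA probe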
ZTA inh confirm: confirmation of Epstein-Barr virus ZTA DNA binding inhibitors; shares compounds with ZTA counter; Zta-ZRE DNA binding, fluorescence polarization; inhibition, % at 11.1 µM; 30% of 320 active; AID 2361;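 active means mean inhibition across triplicate runs above the hit threshold derived for the original primary screen, cut at about 33% in these data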;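 further: 0% = Zta with DMSO and 100% = wells lacking Zta protein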
EBNA1 counter: blocks EBNA-1 DNA binding in ZTA counter-screen | AID 2362 | shares compounds with ZTA counter | 320 tested, under 10 active | inhibition, % at 14.8 µM | fluorescence polarization; call rule not given here
* = called active by the depositor; . = no result given. In the library only some 1.7% were active in any assay of this set; here they are far more common.

SMILES	NS3 helicase inh	EBNA-1 inh	MEX-5 binding	ZTA counter	EBV gp42 block	core dimer inh	EBNA-1 confirm	ZTA DNA inh trip	others
Cc1ccc(-n2cccc2/C=C2/C(=N)N3C(=NC2=O)SN=C3S(C)(=O)=O)cc1Cl	48.8*	32.4*	.	14.9	44.4	38.9	14.6	6.2	NS3 helicase cf=63.6*;DNA FID counter=11.3
COc1cc(/C=C(/C#N)C(=O)Nc2ccccc2)ccc1OCc1ccc(C(=O)O)cc1	18.9	-2.1	-6.1	-13.5	4.6	19.2	.	.
O=C(CCC(=O)NCCCc1ccccc1)NCCCc1ccccc1	0.3	5.4	1.2	5.9	-1.7	-6.2	.	.
CCCCCn1c(=O)[nH]c2cc(C(=O)O)ccc2c1=O	4.8	-18.3	0.7	0.2	-11.2	-2.3	.	.
CSc1ccc(COC(=O)CCS(=O)(=O)c2ccc(C)cc2)cc1	.	-0.5	-1.8	6.4	.	-3.2	.	.
Cc1cc(NC(=O)CSc2nc(-c3ccc(F)cc3)cs2)no1	2.1	43.7*	2.0	-3.1	-18.4	2.2	13.4	3.8
C=CCOC(=O)C1=C(C)NC(C)=C(C(=O)OCC=C)C1c1cn(-c2ccccc2)nc1-c1ccco1	8.7	53.3*	-1.6	5.0	3.6	8.0	21.9	8.7
COc1ccc(CN(CC(=O)NCC2CCCO2)C(=O)CCC(=O)Nc2nccs2)cc1 (stereo unspecified)	-6.3	1.1	1.9	-1.9	.	-8.4	.	.
CS(=O)(=O)c1ccc(-c2cccc(NC(=O)c3ccc(Br)o3)c2)nn1	.	37.5*	-1.0	-1.3	.	-1.5	28.1*	-6.6
O=C(CSc1n[nH]c(=O)[nH]c1=O)NC1CC1	4.3	59.5*	0.4	27.2	-4.1	-1.7	3.7	-0.7
O=C(Nc1ccc(F)cc1)N(Cc1ccco1)Cc1cc2cc3c(cc2[nH]c1=O)OCO3	-3.7	28.1*	-1.5	-0.4	-9.6	12.4	12.3	5.0
O=C(O)c1ccc(-c2ccc(/C=c3/sc4nc5ccccc5n4c3=O)o2)cc1Cl	63.3*	-5.3	-19.3	34.4*	.	10.2	.	.	NS3 helicase cf=60.1*;DNA FID counter=24.0;ZTA inh confirm=53.2*;EBNA1 counter=-3.6
O=C(Nc1ccc2c(c1)CCC2)c1cc(=O)[nH]c2ccccc12	8.4	50.7*	-2.9	10.8	2.1	1.0	28.9*	-16.3
Nc1c(C(=O)Nc2ccccc2)sc2nc(-c3ccco3)ccc12	82.5*	54.4*	-1.7	19.4	-7.2	8.3	59.5*	10.6	NS3 helicase cf=14.5;DNA FID counter=5.7
O=c1[nH]c(/C=C\c2cccc(Cl)c2)nc(O)c1[N+](=O)[O-]	36.5*	3.2	1.9	39.7*	.	4.8	.	.	NS3 helicase cf=-11.8;DNA FID counter=1.0;ZTA inh confirm=38.1*;EBNA1 counter=3.5
CS(=O)(=O)NNC(=O)c1csc(Cc2c(Cl)sc3ccc(Cl)cc23)n1	-4.2	39.9*	0.3	11.3	3.8	6.4	41.5*	6.5
Cc1cc(C)c(S(=O)(=O)N2CCN(C(=O)C(C)Cn3cncn3)CC2)c(C)c1 (stereo unspecified)	-1.0	2.3	-0.3	-10.9	.	6.0	.	.
O=C1c2ccccc2C(=O)N1CCCCN(C(=O)c1cc2ccccc2oc1=O)c1ccc(Cl)cc1	25.3	36.6*	1.5	0.9	-0.7	11.9	0.4	18.6
CCCCn1nc(CC(=O)NCCN(CC)CC)c2ccccc2c1=O	9.4	2.5	0.8	-3.1	-23.9	2.6	.	.
COc1ccc(N=C2NC(=O)/C(=C/C=C/c3ccccc3)S2)cc1	-13.0	31.9*	-2.2	11.6	-17.3	21.5	28.8*	16.1
O=c1c(O)cccc2cc(O)c(O)c(O)c12	53.1*	-5.0	-36.7*	33.3*	81.8*	-15.9	.	.	NS3 helicase cf=107.8*;DNA FID counter=12.8;ZTA inh confirm=25.8;EBNA1 counter=13.7
COc1ccc(/C=C/C(=O)OCC(=O)Nc2cc(C(F)(F)F)ccc2Cl)cc1	3.4	1.8	0.2	-11.3	-3.8	10.1	.	.
COc1ccc(/C=C/C(=O)Oc2cccc(/C=N/NC(=O)COc3c(C)cccc3C)c2)cc1	0.5	39.1*	-0.3	3.8	-2.5	19.8	73.7*	7.1
Cc1cc(NC(=O)COc2coc(CN3CCN(c4ccccc4F)CC3)cc2=O)no1	.	11.9	-3.0	7.6	.	2.8	.	.
Oc1ccc(CN2CCCCC2)c2cccnc12	5.0	-5.9	-4.0	-3.9	-7.4	-1.0	.	.
SMILES	NS3 helicase inh	EBNA-1 inh	MEX-5 binding	ZTA counter	EBV gp42 block	core dimer inh	EBNA-1 confirm	ZTA DNA inh trip	others
O=C(c1ccc(Cl)c(S(=O)(=O)NCc2cccnc2)c1)N1CCCC1	.	.	.	-2.4	.	.	.	.
COc1cc(/C=N/n2cnnc2)ccc1OC(=O)c1ccco1	-1.8	-13.6	-0.1	10.3	-9.2	-1.7	.	.
Cc1ccc(S(=O)(=O)NCC(=O)NCC(=O)N(C)Cc2ccc3ccccc3c2)cc1C	-6.2	0.2	-2.3	-7.8	.	3.6	.	.
COC(=O)C(=N/Nc1ccccc1C(=O)OC)/C(C)=N/O	-1.6	57.1*	0.2	8.9	3.2	0.6	42.4*	-1.8
O=C(NCC(c1cccs1)N1CCOCC1)c1ccc(OCc2ccccc2)cc1 (stereo unspecified)	.	.	.	1.7	.	.	.	.
COc1ccccc1NS(=O)(=O)c1cccc(-n2c(O)c(C=Nc3ccccc3C(=O)O)c3ccccc3c2=O)c1	27.1	36.2*	-0.8	10.0	14.1	25.7	21.1	6.3
CCC(Cc1ccccc1)NC(=O)CSc1ccsc1[N+](=O)[O-] (stereo unspecified)	5.9	-12.6	3.3	15.1	-5.4	0.3	.	.
Cc1cc(OCC(=O)OCC(=O)NCC2CCCO2)ccc1Cl (stereo unspecified)	.	.	.	-4.0	.	.	.	.
O=C(O)CC(C(=O)O)N1C(=O)/C(=C/c2ccc(-c3nc4ccccc4s3)o2)SC1=S (stereo unspecified)	66.9*	20.6	39.6	59.0*	-4.7	7.8	.	.	NS3 helicase cf=67.0*;DNA FID counter=-2.3;ZTA inh confirm=63.8*;EBNA1 counter=-2.5
COc1ccc(NC(=O)c2cc(-c3cc(OC)c(OC)c(OC)c3)nc3ccccc23)cc1OC	-25.9	-7.0	0.6	-9.9	.	2.5	.	.
C#CCOc1c(/C=C\c2nc(O)c([N+](=O)[O-])c(=O)[nH]2)cc(Br)cc1OC	44.7*	-4.1	3.1	49.6*	.	33.4	.	.	NS3 helicase cf=26.2;DNA FID counter=4.4;ZTA inh confirm=27.3;EBNA1 counter=-14.2
COc1ccc(/C=N/NC(=O)c2ccoc2C)cc1CN1CCN(c2ccc(F)cc2)CC1	-40.7	-13.8	2.5	-6.3	.	-0.6	.	.
